Reference: ChEMBL document CHEMBL1126724, “Multiple binding modes for the receptor-bound conformations of cyclic AII agonists” (J Med Chem, 1993)
*1 amine or outer side, *2 acyl side, *3 side chain or, on linkers, in order; H or OH if unused. Where a SMILES comes first, the peptide text is derived from it. Bridges are numbered along the chain shown (N, C = ends). Roman numbers before positions name the chains, in order. [ ]: non-standard residue; d: D form. Pro(4R-SH) = O=C([C@@H]1C[C@@H](S[*:3])CN1[*:1])[*:2]; Pro(4S-SH) = O=C([C@@H]1C[C@H](S[*:3])CN1[*:1])[*:2]; hCys = N[C@@H](CCS)C(=O)O; Orn = NCCC[C@H](N)C(=O)O; Sar = CNCC(=O)O

Legend:
Oryctolagus cuniculus = organism: Oryctolagus cuniculus; assay: Agonist efficacy assessed from contractile responses on rabbit aorta (AT1); format: functional
Procedure, shortened: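 Rabbit thoracic aortic rings held in 20-mL baths of Krebs-bicarbonate at 37 °C, gassed with 5% CO2 in oxygen. Resting tension 4.0 g, 90-min equilibration. Peptides added cumulatively until maximal response. EC50 read graphically from the curves as the concentration giving 50% of maximal contraction.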

[1] = biological target: T1, Angiotensin II receptor (AT-1) type-1 (Rattus norvegicus, UniProt P29089+P25095); assay: In vitro binding affinity to the angiotensin II receptor, type 1 in rat liver
T1 sequence (P29089 whole entry): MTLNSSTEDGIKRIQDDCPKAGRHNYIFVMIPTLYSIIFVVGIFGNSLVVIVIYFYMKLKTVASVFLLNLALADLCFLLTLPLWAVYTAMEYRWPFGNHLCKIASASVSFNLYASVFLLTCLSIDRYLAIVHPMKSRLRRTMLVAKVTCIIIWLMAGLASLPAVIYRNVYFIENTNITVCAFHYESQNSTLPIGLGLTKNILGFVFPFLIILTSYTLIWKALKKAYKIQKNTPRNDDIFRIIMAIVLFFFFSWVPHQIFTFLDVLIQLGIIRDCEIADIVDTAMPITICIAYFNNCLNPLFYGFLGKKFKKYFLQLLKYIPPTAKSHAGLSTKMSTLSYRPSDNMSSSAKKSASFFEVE
T1 sequence (P25095 whole entry): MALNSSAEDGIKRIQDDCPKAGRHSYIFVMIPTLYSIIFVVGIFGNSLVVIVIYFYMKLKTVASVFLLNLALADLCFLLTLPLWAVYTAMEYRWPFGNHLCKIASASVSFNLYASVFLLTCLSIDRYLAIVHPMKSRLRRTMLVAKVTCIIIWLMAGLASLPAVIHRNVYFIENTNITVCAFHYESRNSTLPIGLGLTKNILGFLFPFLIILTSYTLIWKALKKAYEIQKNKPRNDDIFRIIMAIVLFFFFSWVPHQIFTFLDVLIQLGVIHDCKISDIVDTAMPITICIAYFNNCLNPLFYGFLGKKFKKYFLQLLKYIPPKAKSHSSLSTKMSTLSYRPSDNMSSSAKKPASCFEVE
Procedure, shortened: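 Buffer: 50 mM NaH2PO4 pH 7.1 with 100 μM bacitracin, 0.2% BSA, 100 mM NaCl, 10 mM MgCl2, 1 mM EGTA. Incubated 1 h at 25 °C, then filtered, and filters counted. IC50 from weighted nonlinear regression to the mass action equation.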

Molecule	EC50 (Oryctolagus cuniculus)	IC50 [1]
CNCC(=O)N[C@@H](CCCN=C(N)N)C(=O)N1C[C@@H]2C[C@H]1C(=O)N[C@@H](Cc1ccc(O)cc1)C(=O)N[C@H](C(=O)N[C@@H](Cc1c[nH]cn1)C(=O)N1CCC[C@H]1C(=O)N[C@@H](Cc1ccccc1)C(=O)O)CSSC[C@H](C(=O)N[C@H](Cc1c[nH]cn1)C(=O)N1CCC[C@@H]1C(=O)N[C@H](Cc1ccccc1)C(=O)O)NC(=O)[C@@H](Cc1ccc(O)cc1)NC(=O)[C@H]1C[C@H](CN1C(=O)[C@@H](CCCN=C(N)N)NC(=O)CNC)SS2	460 nM	190 nM
CNCC(=O)N[C@@H](CCCN=C(N)N)C(=O)N[C@H]1CSSC[C@@H](C(=O)N[C@@H](Cc2c[nH]cn2)C(=O)N2CCC[C@H]2C(=O)N[C@@H](Cc2ccccc2)C(=O)O)NC(=O)[C@H](Cc2ccc(O)cc2)NC1=O (H-[Sar]RCYCHPF-OH; disulfide 3-5)	–	7.6 nM
CNCC(=O)N[C@@H](CCCN=C(N)N)C(=O)N[C@H]1CSS[C@@H]2C[C@@H](C(=O)N[C@@H](Cc3c[nH]cn3)C(=O)N3CCC[C@H]3C(=O)N[C@@H](Cc3ccccc3)C(=O)O)N(C2)C(=O)[C@H](Cc2ccc(O)cc2)NC1=O (H-[Sar]RCY[Pro(4R-SH)]HPF-OH; disulfide 3-5)	160 nM	18 nM
CNCC(=O)N[C@@H](CCCN=C(N)N)C(=O)N[C@H]1CSS[C@H]2C[C@@H](C(=O)N[C@@H](Cc3c[nH]cn3)C(=O)N3CCC[C@H]3C(=O)N[C@@H](Cc3ccccc3)C(=O)O)N(C2)C(=O)[C@H](Cc2ccc(O)cc2)NC1=O (H-[Sar]RCY[Pro(4S-SH)]HPF-OH; disulfide 3-5)	–	62 nM
CNCC(=O)N[C@@H](CCCN=C(N)N)C(=O)N[C@H]1CSSCC[C@@H](C(=O)N[C@@H](Cc2c[nH]cn2)C(=O)N2CCC[C@H]2C(=O)N[C@@H](Cc2ccccc2)C(=O)O)NC(=O)[C@H](Cc2ccc(O)cc2)NC1=O (H-[Sar]RCY[hCys]HPF-OH; disulfide 3-5)	–	2.6 nM
CNCC(=O)N[C@@H](CCCN=C(N)N)C(=O)N[C@H]1CC(=O)NCCCC[C@@H](C(=O)N[C@@H](Cc2c[nH]cn2)C(=O)N2CCC[C@H]2C(=O)N[C@@H](Cc2ccccc2)C(=O)O)NC(=O)[C@H](Cc2ccc(O)cc2)NC1=O (H-[Sar]RDYKHPF-OH; lactam 3-5)	53 nM	12 nM
CNCC(=O)N[C@@H](CCCN=C(N)N)C(=O)N[C@H]1CC(=O)NCCC[C@@H](C(=O)N[C@@H](Cc2c[nH]cn2)C(=O)N2CCC[C@H]2C(=O)N[C@@H](Cc2ccccc2)C(=O)O)NC(=O)[C@H](Cc2ccc(O)cc2)NC1=O (H-[Sar]RDY[Orn]HPF-OH; lactam 3-5)	–	683 nM
CNCC(=O)N[C@@H](CCCN=C(N)N)C(=O)N[C@H]1CCC(=O)NCCCC[C@@H](C(=O)N[C@@H](Cc2c[nH]cn2)C(=O)N2CCC[C@H]2C(=O)N[C@@H](Cc2ccccc2)C(=O)O)NC(=O)[C@H](Cc2ccc(O)cc2)NC1=O (H-[Sar]REYKHPF-OH; lactam 3-5)	–	89 nM
CNCC(=O)N[C@@H](CCCN=C(N)N)C(=O)N[C@H](C(=O)N[C@@H](Cc1ccc(O)cc1)C(=O)N[C@H]1CSSC[C@@H](C(=O)O)NC(=O)[C@@H]2CCCN2C(=O)[C@H](Cc2c[nH]cn2)NC1=O)C(C)C (H-[Sar]RVYCHPC-OH; disulfide 5-8)	–	1200 nM
CNCC(=O)N[C@@H](CCCN=C(N)N)C(=O)N1C[C@@H]2C[C@H]1C(=O)N[C@@H](Cc1ccc(O)cc1)C(=O)N[C@H](C(=O)N[C@@H](Cc1c[nH]cn1)C(=O)N1CCC[C@H]1C(=O)N[C@@H](Cc1ccccc1)C(=O)O)CCSS2 (H-[Sar]R[Pro(4S-SH)]Y[hCys]HPF-OH; disulfide 3-5)	440 nM	510 nM
CNCC(=O)N[C@@H](CCCN=C(N)N)C(=O)N[C@H]1CCSS[C@@H]2C[C@@H](C(=O)N[C@@H](Cc3c[nH]cn3)C(=O)N3CCC[C@H]3C(=O)N[C@@H](Cc3ccccc3)C(=O)O)N(C2)C(=O)[C@H](Cc2ccc(O)cc2)NC1=O (H-[Sar]R[hCys]Y[Pro(4R-SH)]HPF-OH; disulfide 3-5)	13 nM	1.3 nM
CNCC(=O)N[C@@H](CCCN=C(N)N)C(=O)N[C@H]1CCSSCC[C@@H](C(=O)N[C@@H](Cc2c[nH]cn2)C(=O)N2CCC[C@H]2C(=O)N[C@@H](Cc2ccccc2)C(=O)O)NC(=O)[C@H](Cc2ccc(O)cc2)NC1=O (H-[Sar]R[hCys]Y[hCys]HPF-OH; disulfide 3-5)	3.2 nM	–
CNCC(=O)N[C@@H](CCCNC(=N)N)C(=O)N[C@H]1CCSSCC[C@@H](C(=O)N[C@@H](Cc2cnc[nH]2)C(=O)N2CCC[C@H]2C(=O)N[C@@H](Cc2ccccc2)C(=O)O)NC(=O)[C@H](Cc2ccc(O)cc2)NC1=O (H-[Sar]R[hCys]Y[hCys]HPF-OH; disulfide 3-5)	–	1.3 nM
CNCC(=O)N[C@@H](CCCN=C(N)N)C(=O)N1C[C@@H]2C[C@H]1C(=O)N[C@@H](Cc1ccc(O)cc1)C(=O)N[C@H](C(=O)N[C@@H](Cc1c[nH]cn1)C(=O)N1CCC[C@H]1C(=O)N[C@@H](Cc1ccccc1)C(=O)O)CSS[C@H]1C[C@@H](C(=O)N[C@@H](Cc3ccc(O)cc3)C(=O)N[C@H](C(=O)N[C@@H](Cc3c[nH]cn3)C(=O)N3CCC[C@H]3C(=O)N[C@@H](Cc3ccccc3)C(=O)O)CSS2)N(C(=O)[C@H](CCCN=C(N)N)NC(=O)CNC)C1 (I: H-[Sar]R[Pro(4S-SH)]YCHPF-OH / II: H-[Sar]R[Pro(4S-SH)]YCHPF-OH; disulfide I:3-II:5, I:5-II:3)	870 nM	110 nM
CC[C@H](C)[C@H](NC(=O)[C@H](Cc1ccc(O)cc1)NC(=O)[C@@H](NC(=O)[C@H](CCCNC(=N)N)NC(=O)[C@@H](N)CC(=O)O)C(C)C)C(=O)N[C@@H](Cc1cnc[nH]1)C(=O)N1CCC[C@H]1C(=O)N[C@@H](Cc1ccccc1)C(=O)O [ANGIOTENSIN II]	2.5 nM	–

Next, values leading:

EC50 (Oryctolagus cuniculus)	IC50 [1]	Molecule
–	1230 nM	CNCC(=O)N[C@@H](CCCN=C(N)N)C(=O)N[C@H]1CSSC[C@@H](C(=O)N[C@@H](Cc2ccccc2)C(=O)O)NC(=O)[C@H](Cc2c[nH]cn2)NC(=O)[C@H](C(C)C)NC(=O)[C@H](Cc2ccc(O)cc2)NC1=O (H-[Sar]RCYVHCF-OH; disulfide 3-7)
–	520 nM	CNCC(=O)N[C@@H](CCCN=C(N)N)C(=O)N[C@H]1CSSC[C@@H](C(=O)O)NC(=O)[C@@H]2CCCN2C(=O)[C@H](Cc2c[nH]cn2)NC(=O)[C@H](C(C)C)NC(=O)[C@H](Cc2ccc(O)cc2)NC1=O (H-[Sar]RCYVHPC-OH; disulfide 3-8)
–	87 nM	CNCC(=O)N[C@@H](CCCN=C(N)N)C(=O)N1C[C@H]2C[C@H]1C(=O)N[C@@H](Cc1ccc(O)cc1)C(=O)N[C@H](C(=O)N[C@@H](Cc1c[nH]cn1)C(=O)N1CCC[C@H]1C(=O)N[C@@H](Cc1ccccc1)C(=O)O)CSS2 (H-[Sar]R[Pro(4R-SH)]YCHPF-OH; disulfide 3-5)
700 nM	29 nM	CNCC(=O)N[C@@H](CCCN=C(N)N)C(=O)N1C[C@H]2C[C@H]1C(=O)N[C@@H](Cc1ccc(O)cc1)C(=O)N[C@H](C(=O)N[C@@H](Cc1c[nH]cn1)C(=O)N1CCC[C@H]1C(=O)N[C@@H](Cc1ccccc1)C(=O)O)CCSS2 (H-[Sar]R[Pro(4R-SH)]Y[hCys]HPF-OH; disulfide 3-5)
690 nM	110 nM	CNCC(=O)N[C@@H](CCCN=C(N)N)C(=O)N[C@H]1CCSS[C@H]2C[C@@H](C(=O)N[C@@H](Cc3c[nH]cn3)C(=O)N3CCC[C@H]3C(=O)N[C@@H](Cc3ccccc3)C(=O)O)N(C2)C(=O)[C@H](Cc2ccc(O)cc2)NC1=O (H-[Sar]R[hCys]Y[Pro(4S-SH)]HPF-OH; disulfide 3-5)
–	28 nM	CNCC(=O)N[C@@H](CCCN=C(N)N)C(=O)N[C@H]1CSSC[C@@H](C(=O)N[C@@H](Cc2c[nH]cn2)C(=O)N2CCC[C@H]2C(=O)N[C@@H](Cc2ccccc2)C(=O)O)NC(=O)[C@H](Cc2ccc(O)cc2)NC(=O)[C@@H](NC(=O)[C@H](CCCN=C(N)N)NC(=O)CNC)CSSC[C@@H](C(=O)N[C@@H](Cc2c[nH]cn2)C(=O)N2CCC[C@H]2C(=O)N[C@@H](Cc2ccccc2)C(=O)O)NC(=O)[C@H](Cc2ccc(O)cc2)NC1=O (I: H-[Sar]RCYCHPF-OH / II: H-[Sar]RCYCHPF-OH; disulfide I:3-II:5, I:5-II:3)
32 nM	5.57 nM	CC[C@H](C)[C@H](NC(=O)[C@H](Cc1ccc(O)cc1)NC(=O)[C@@H](NC(=O)[C@@H](N)CCCN=C(N)N)C(C)C)C(=O)N[C@@H](Cc1c[nH]cn1)C(=O)N1CCC[C@H]1C(=O)N[C@@H](Cc1ccccc1)C(=O)O [ANGIOTENSIN III]
> 10000 nM	300 nM	H-DRVYIHPFHL-OH
